Results reported in ChEMBL document CHEMBL4130626, “α-Arylidene Diacylglycerol-Lactones (DAG-Lactones) as Selective Ras Guanine-Releasing Protein 3 (RasGRP3) Ligands” (J Med Chem, 2018).

Target: T1, Protein kinase C epsilon type (Homo sapiens, UniProt Q02156)
T1 sequence (Q02156 whole entry): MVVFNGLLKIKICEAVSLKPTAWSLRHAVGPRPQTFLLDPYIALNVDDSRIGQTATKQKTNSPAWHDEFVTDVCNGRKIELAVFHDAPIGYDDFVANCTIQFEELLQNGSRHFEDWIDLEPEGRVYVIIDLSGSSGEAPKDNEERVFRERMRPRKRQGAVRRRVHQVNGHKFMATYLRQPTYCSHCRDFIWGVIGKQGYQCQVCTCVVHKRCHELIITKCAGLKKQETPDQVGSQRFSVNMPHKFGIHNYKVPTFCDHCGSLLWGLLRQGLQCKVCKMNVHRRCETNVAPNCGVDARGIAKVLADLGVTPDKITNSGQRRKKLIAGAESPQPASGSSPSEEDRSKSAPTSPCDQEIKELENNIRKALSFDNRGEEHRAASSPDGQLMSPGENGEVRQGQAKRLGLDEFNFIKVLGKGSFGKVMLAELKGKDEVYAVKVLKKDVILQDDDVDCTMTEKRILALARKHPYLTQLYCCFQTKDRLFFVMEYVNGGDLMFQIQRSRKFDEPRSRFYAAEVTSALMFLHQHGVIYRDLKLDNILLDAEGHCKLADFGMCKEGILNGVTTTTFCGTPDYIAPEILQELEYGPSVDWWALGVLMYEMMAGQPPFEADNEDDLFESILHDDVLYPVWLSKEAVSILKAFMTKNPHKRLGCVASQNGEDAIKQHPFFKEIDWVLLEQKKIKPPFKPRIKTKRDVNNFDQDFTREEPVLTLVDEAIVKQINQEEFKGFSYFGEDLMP
Test: Displacement of [3H]PDBu from full length recombinant human PKCepsilon expressed in baculovirus expression system after 5 mins by scintillation counting
How it was run: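 Competition of [3H]PDBu binding by polyethylene glycol precipitation, with 100 µg/ml phosphatidylserine and ≤0.003% Triton X-100, 5 min at 37 °C. Proteins: full-length purified human PKCα, PKCε; full-length RasGRP1; MBP-RasGRP3 from E. coli BL21(DE3) induced with 0.3 mM IPTG 6 h at room temperature. Ki mean ± SEM of ≥2 experiments, triplicate points.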

Ki: 78.9 nM
SMILES: Cn1cc(/C=C2\CC(CO)(COC(=O)C(C)(C)C)OC2=O)c2ccccc21 (stereo unspecified)
